Assay results reported in PMC10582660 (Clinical and Translational Science, 2023).

Biological target: T1, OATP1B1 (Homo sapiens, UniProt Q9Y6L6)
T1 sequence (Q9Y6L6 1-691): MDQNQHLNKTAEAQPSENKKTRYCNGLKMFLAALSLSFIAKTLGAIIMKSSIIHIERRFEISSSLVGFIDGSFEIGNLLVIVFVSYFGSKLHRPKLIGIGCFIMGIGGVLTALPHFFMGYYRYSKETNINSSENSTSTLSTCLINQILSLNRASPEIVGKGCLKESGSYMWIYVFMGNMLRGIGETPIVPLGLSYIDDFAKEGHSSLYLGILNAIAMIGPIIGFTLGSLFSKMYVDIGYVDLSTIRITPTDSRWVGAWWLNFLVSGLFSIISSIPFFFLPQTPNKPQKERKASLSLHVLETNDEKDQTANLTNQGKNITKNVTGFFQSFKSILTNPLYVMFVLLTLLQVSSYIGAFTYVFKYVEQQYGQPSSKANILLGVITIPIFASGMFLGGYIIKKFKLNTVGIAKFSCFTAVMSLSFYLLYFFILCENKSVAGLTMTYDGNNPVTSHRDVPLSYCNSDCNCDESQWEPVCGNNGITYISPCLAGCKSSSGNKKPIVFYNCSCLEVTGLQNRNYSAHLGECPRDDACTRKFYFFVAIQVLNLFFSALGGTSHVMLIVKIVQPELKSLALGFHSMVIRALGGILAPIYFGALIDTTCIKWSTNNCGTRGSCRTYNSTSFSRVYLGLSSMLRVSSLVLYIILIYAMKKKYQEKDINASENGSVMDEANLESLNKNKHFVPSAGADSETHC
Assay: Raloxifene as a substrate for uptake transporters
Format: in vitro ADME
Conditions: raloxifene 1, 10 μM, 2, 20 min, two‐fold cutoff
Procedure, shortened: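 Uptake of test compound (1 and 10 μM, 2 and 20 min) measured in transporter-expressing HEK293 or MDCKII cells or inside-out membrane vesicles. Run with positive-control probe substrates and inhibitors, plus empty-vector or untransfected control cells. Fold-accumulation relative to control cells judged against a two-fold cutoff for substrate status.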

fold‐accumulation: 1.04–1.19
Compound: O=C(c1ccc(OCCN2CCCCC2)cc1)c1c(-c2ccc(O)cc2)sc2cc(O)ccc12 [Raloxifene, raloxifene, reference compound]
